From ChEMBL document CHEMBL4251567 (Eur J Med Chem, 2018) come the findings set out here.

The target in assay [1] is T1, Protein deacetylase HDAC6 (Homo sapiens) (UniProt Q9UBN7).
T1 sequence (whole entry): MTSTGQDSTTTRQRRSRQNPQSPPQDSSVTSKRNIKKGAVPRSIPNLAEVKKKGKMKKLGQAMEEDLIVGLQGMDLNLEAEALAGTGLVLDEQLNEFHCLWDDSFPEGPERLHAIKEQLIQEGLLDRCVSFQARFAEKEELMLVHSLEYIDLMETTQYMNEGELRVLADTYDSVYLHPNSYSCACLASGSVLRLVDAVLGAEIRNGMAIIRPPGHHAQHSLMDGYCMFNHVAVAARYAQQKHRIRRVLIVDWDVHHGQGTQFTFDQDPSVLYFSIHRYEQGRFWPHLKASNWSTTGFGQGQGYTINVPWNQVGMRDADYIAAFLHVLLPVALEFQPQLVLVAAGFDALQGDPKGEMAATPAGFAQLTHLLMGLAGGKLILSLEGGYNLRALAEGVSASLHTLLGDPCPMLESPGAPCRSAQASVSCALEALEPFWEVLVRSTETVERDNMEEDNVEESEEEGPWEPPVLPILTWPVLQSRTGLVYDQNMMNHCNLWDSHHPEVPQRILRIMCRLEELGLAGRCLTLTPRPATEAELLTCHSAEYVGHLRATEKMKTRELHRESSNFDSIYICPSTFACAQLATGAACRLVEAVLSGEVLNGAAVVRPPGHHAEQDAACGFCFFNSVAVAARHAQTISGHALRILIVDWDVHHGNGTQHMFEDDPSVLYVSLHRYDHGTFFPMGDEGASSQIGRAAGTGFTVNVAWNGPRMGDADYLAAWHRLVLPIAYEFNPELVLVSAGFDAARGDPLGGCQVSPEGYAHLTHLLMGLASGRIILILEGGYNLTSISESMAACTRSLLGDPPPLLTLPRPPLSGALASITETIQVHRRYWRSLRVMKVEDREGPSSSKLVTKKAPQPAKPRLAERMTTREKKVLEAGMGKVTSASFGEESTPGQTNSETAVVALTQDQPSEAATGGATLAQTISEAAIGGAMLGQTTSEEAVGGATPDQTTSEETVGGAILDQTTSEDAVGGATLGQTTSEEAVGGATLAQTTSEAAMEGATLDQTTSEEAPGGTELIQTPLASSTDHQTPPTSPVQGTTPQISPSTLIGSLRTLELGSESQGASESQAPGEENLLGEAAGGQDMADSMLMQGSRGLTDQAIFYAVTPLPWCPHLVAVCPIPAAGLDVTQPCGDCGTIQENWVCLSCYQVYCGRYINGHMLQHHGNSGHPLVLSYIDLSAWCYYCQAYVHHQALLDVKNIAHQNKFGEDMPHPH
The assay is described as follows: Inhibition of HDAC6 in human U937 cells assessed as increase in acetyl-alpha-tubulin levels after 18 hrs by Western blot method. The format is cell-based. In a few lines: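 U937 cells (10^6/well in RPMI-1640 with 10% FCS) treated 18 h at 37 °C, 5% CO2 with inhibitor or DMSO (1% final). Lysates separated on 16% SDS-PAGE and blotted to PVDF. Probed with anti-acetyl-α-tubulin(Lys40) and anti-acetyl-H3(Lys9), GAPDH as load control; ECL detection. Blots representative of three trials.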
(In western blotting, separated proteins are transferred to a membrane and probed.)

Assay [2] deals with Histone deacetylase 1 (Homo sapiens) (UniProt Q13547). The assay is described as follows: Inhibition of HDAC1 in human HeLa-S3 cell lysates assessed as remaining activity at 1.25 uM preincubated for 15 mins followed by HDAC-Glo substrate addition measured after 30 to 40 mins by […] relative to control. In a few lines: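 HDAC1 was captured from HeLa-S3 lysate (100 μg/mL) onto wells precoated with anti-HDAC1 antibody (10 μg/mL, carbonate buffer pH 9.4) and milk-blocked, 1 h at 4 °C, then washed. Inhibitor in DMSO was added in HDAC-Glo buffer for 15 min at room temperature. HDAC-Glo reagent was added and luminescence read after 30-40 min. Concentrations are final. No-antibody background subtracted; % of DMSO control.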

In assay [3] the target is Histone deacetylase (Homo sapiens) (UniProt Q13547+O15379+Q9UBN7+Q92769+Q9UQL6+Q8WUI4+Q9BY41+Q96DB2+P56524+Q9UKV0+Q969S8). The assay is described as follows: Inhibition of HDAC in human HeLa-S3 cell lysates assessed as residual activity at 6 x 10^-6 M preincubated for 15 mins followed by HDAC-Glo substrate addition measured after 35 mins by […] relative to control. It is filed as protein assay. The essentials: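 Lysate (1 μg total protein) in HDAC-Glo buffer was preincubated with inhibitor in DMSO for 15 min at room temperature. HDAC-Glo substrate/developer reagent was added and luminescence read after 35 min. Concentrations are final. Signal corrected for a no-lysate blank; % of DMSO control.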

Assay [4] concerns the target Histone deacetylase 1 (Homo sapiens) (UniProt Q13547). The assay is described as follows: Inhibition of HDAC1 in human HeLa-S3 cell lysates assessed as remaining activity at […] preincubated for 15 mins followed by HDAC-Glo substrate addition measured after 30 to 40 mins by […] relative to control.
Assay [5] deals with Histone deacetylase 3 (Homo sapiens) (UniProt O15379). The assay is described as follows: Inhibition of HDAC3 in human HeLa-S3 cell lysates assessed as remaining activity at […] preincubated for 15 mins followed by HDAC-Glo substrate addition measured after 30 to 40 mins by […] relative to control.
Assay [6] addresses Histone deacetylase 2 (Homo sapiens) (UniProt Q92769). The assay is described as follows: Inhibition of HDAC2 in human HeLa-S3 cell lysates assessed as remaining activity at 4 x 10^-6 M preincubated for 15 mins followed by HDAC-Glo substrate addition […] relative to control.
The target is the same in assay [7]. The experiment in a line: Inhibition of HDAC2 in human HeLa-S3 cell lysates assessed as remaining activity at 2 x 10^-6 M preincubated for 15 mins followed by HDAC-Glo substrate addition measured after 30 to 40 mins by fluorimetric method relative to control. The essentials:
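Same antibody-capture format as the other class I isoforms. HeLa-S3 lysate added at 100 μg/mL for HDAC1 and HDAC2, 1 h at 4 °C, then washed. Inhibitor in DMSO preincubated 15 min at RT; HDAC-Glo reagent added and luminescence read after 30-40 min. Concentrations are final. Signal corrected against a well without antibody; activity expressed as % of DMSO control.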

Assay [8] concerns the target Histone deacetylase 3 (Homo sapiens) (UniProt O15379). The experiment in a line: Inhibition of HDAC3 in human HeLa-S3 cell lysates assessed as remaining activity at 8 x 10^-6 M preincubated for 15 mins followed by HDAC-Glo substrate addition measured after 30 to 40 mins by […] relative to control. In a few lines: (§1)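 Antibody-capture (ELISA-type) assay: HDAC antibody coated in carbonate/bicarbonate buffer pH 9.4, wells blocked with 5% milk in TBST. HeLa-S3 lysate added at 1 mg/mL for HDAC3, 1 h at 4 °C, then washed. Inhibitor in DMSO preincubated 15 min at RT in HDAC-Glo buffer. HDAC-Glo reagent added, luminescence read after 30-40 min. Concentrations are final. Background = no-antibody well; activity given as % of DMSO control.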

Assay [9] has the same target. The assay is described as follows: Inhibition of HDAC3 in human HeLa-S3 cell lysates assessed as remaining activity at 4 x 10^-6 M preincubated for 15 mins followed by HDAC-Glo substrate addition measured after 30 to 40 mins by fluorimetric method relative to control. The essentials: as §1

Histone deacetylase 3 (Homo sapiens), sequence (O15379 whole entry): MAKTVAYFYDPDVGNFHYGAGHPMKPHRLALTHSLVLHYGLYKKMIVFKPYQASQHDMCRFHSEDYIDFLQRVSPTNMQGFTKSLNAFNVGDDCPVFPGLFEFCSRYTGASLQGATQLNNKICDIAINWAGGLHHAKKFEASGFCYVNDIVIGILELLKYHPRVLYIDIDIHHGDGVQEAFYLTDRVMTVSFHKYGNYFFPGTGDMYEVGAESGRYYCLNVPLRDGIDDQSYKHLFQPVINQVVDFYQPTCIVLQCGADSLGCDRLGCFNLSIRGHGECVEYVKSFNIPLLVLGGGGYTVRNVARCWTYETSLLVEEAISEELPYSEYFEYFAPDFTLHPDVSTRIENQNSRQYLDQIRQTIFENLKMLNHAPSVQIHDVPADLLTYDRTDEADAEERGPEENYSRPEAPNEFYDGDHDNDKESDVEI
Histone deacetylase 1 (Homo sapiens), sequence (Q13547 whole entry): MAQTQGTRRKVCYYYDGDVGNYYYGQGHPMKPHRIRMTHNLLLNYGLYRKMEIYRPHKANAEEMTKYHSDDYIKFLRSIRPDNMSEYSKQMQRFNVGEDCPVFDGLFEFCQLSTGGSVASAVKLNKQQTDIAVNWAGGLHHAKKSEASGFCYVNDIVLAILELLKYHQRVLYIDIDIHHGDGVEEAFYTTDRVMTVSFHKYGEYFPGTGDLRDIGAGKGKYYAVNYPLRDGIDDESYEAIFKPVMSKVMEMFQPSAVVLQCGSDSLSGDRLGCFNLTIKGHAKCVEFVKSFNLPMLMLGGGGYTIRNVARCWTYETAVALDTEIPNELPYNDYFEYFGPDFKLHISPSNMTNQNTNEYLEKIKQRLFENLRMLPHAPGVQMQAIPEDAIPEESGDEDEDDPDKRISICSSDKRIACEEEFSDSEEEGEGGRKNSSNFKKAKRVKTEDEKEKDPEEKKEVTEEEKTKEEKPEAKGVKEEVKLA
Histone deacetylase 2 (Homo sapiens), sequence (Q92769 whole entry): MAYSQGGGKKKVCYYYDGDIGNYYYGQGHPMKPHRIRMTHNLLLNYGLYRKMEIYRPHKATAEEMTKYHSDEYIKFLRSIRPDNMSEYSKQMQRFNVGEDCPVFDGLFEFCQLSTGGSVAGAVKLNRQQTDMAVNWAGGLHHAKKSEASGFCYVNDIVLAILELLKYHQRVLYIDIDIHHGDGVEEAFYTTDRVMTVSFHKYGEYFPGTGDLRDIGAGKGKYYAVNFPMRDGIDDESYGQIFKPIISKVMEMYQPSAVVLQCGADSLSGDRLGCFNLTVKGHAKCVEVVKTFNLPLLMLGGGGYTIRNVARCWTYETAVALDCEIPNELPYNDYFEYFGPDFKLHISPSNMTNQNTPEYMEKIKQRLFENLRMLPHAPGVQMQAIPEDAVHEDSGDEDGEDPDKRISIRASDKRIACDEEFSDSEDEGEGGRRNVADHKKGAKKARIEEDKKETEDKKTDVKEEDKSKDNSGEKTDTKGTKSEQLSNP

Consider `O=C(CCC(CCCC(=O)Nc1ccccc1)Cc1ccccc1)NO` (racemic), for which the inhibition result in [1] is “Dose-dependent effect”.

Regarding `CCCCCCC(CCCC(=O)Nc1ccccc1)CCC(=O)NO` (centres undefined), the Activity in assay [2] came out at 97%.

On to `CCC(CCCC(=O)Nc1ccccc1)CCC(=O)NO` (centres undefined), for which the Activity in assay [3] stood at 82%; in assay [4], 91%; in assay [5], 71%; in assay [6], 59%; in [7] it was 69%; in [8], 52%. In addition, in assay [9], the Activity stood at 64%.
